Data: ChEMBL document CHEMBL1127478 (J Med Chem, 1994)
Residues, ends and D or L forms follow the SMILES beside them.

Experiments:
Rattus norvegicus [1] = organism: Rattus norvegicus; assay: Inhibition of pressor response to exogenous AVP in the pitched rat preparation; assay type: functional, organism-based; settings: read-out: pA2 (converted)
Summary of the method: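 Pressor test in pitched rats. Reported as the negative decadic log of the effective dose (mol/kg) that reduces the effect of a 1×10^-5 mg AVP dose to the level of […] AVP. Values are mean ± SE.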

Rattus norvegicus [2] = organism: Rattus norvegicus; assay: In vitro antiuterotonic activity in rat oxytocic bioassay in the absence of Mg2+; assay type: functional; settings: read-out: pA2 (converted)
Rattus norvegicus [3] = assay: In vivo antiuterotonic activity in the rat uterotonic assay; assay type: functional, organism-based; settings: read-out: pA2 (converted)
Vasopressin V2 receptor = Vasopressin V2 receptor (Bos taurus, UniProt P48044); assay: Inhibition of radioligand [3H]AVP binding to V2 receptor in bovine kidney inner medulla membrane
Summary of the method: (§1)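 Competition binding with 10 nM [3H]AVP (17.4 Ci/mmol) and varying concentrations of unlabeled peptide. V1 used rat liver plasma membranes prepared by two-phase polymer separation. V2 used bovine kidney inner medulla membranes prepared by differential centrifugation. Kd came from a weighted nonlinear least-squares fit to logistic curves.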

Vasopressin V1 receptor = Vasopressin V1 receptor (Rattus norvegicus, UniProt P48974+P30560); assay: Inhibition of radioligand [3H]AVP binding to V1 receptor in rat liver plasma membrane; assay type: cell membranes; summary of the method: as §1
[4] = Selectivity aUT/aP ratio of the compound; assay type: functional
Summary of the method: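 Reciprocal of the ratio of effective doses in the uterotonic in vitro test (mol/L) and the pressor test (mol/kg). Where given in parentheses, the reciprocal of the ratio of the uterotonic in vivo dose (mol/kg) to the pressor dose (mol/kg).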

Rattus norvegicus [5] = organism: Rattus norvegicus; assay: In vitro antiuterotonic activity in rat oxytocic bioassay in the presence of 1 mM Mg2+; assay type: functional; settings: read-out: pA2 (converted)
Summary of the method: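 Isolated rat uterus in medium containing 1 mM Mg2+, with oxytocin-induced contractions challenged by the antagonist.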

Vasopressin V2 receptor, sequence (P48044 whole entry): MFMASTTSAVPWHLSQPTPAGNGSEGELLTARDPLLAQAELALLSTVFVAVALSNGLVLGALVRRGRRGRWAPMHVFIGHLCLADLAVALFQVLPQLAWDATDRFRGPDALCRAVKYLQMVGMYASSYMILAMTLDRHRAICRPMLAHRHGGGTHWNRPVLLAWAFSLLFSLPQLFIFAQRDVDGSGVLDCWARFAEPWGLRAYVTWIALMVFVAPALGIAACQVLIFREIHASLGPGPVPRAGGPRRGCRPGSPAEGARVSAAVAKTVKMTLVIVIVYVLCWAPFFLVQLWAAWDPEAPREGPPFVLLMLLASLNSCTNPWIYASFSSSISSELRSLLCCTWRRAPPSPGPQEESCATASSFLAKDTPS

Kd (Vasopressin V2 receptor)	Kd (Vasopressin V1 receptor)	Compound	Kb (Rattus norvegicus [1])	Kb (Rattus norvegicus [2])	Kb (Rattus norvegicus [3])	Ratio [4]	Kb (Rattus norvegicus [5])
–	–	CC[C@H](C)[C@@H]1NC(=O)[C@@H](Cc2ccc(OC)cc2)NC(=O)CC2(CCCCC2)SSC[C@@H](C(=O)N2CCC[C@H]2C(=O)N[C@@H](CCCN)C(=O)NCC(N)=O)NC(=O)[C@H](CC(N)=O)NC(=O)[C@H](CCC(N)=O)NC1=O	11 nM	3.02 nM	–	–	–
98 nM	0.96 nM	CN(CC(=O)N[C@@H](CCCN=C(N)N)C(=O)NCC(N)=O)C(=O)[C@@H]1CSSC2(CCCCC2)CC(=O)NC(Cc2ccccc2)C(=O)NC(Cc2ccccc2)C(=O)N[C@@H](CCC(N)=O)C(=O)N[C@@H](CC(N)=O)C(=O)N1 (stereo in doubt)	15.8 nM	7.94 nM	25.1 nM	2	–
182 nM	8.28 nM	CC[C@H](C)C1NC(=O)CC2(CCCCC2)SSC[C@@H](C(=O)N(C)CC(=O)N[C@@H](CCCN=C(N)N)C(=O)NCC(N)=O)NC(=O)[C@H](CC(N)=O)NC(=O)[C@H](CCC(N)=O)NC(=O)[C@H](Cc2ccccc2)NC1=O (stereo in doubt)	63.1 nM	31.6 nM	251 nM	–	100 nM
811 nM	2 nM	CC[C@H](C)[C@@H]1NC(=O)[C@@H](Cc2ccc(OC)cc2)NC(=O)CC2(CCCCC2)SSC[C@@H](C(=O)N(C)CC(=O)N[C@@H](CCCN=C(N)N)C(=O)NCC(N)=O)NC(=O)[C@H](CC(N)=O)NC(=O)[C@H](CCC(N)=O)NC1=O	20 nM	2.51 nM	31.6 nM	–	6.31 nM
–	–	NC(=O)CC[C@@H]1NC(=O)[C@H](Cc2ccccc2)NC(=O)[C@H](Cc2ccc(O)cc2)NC(=O)CC2(CCCCC2)SSC[C@H](C(=O)N2CCC[C@H]2C(=O)N[C@@H](CCCN=C(N)N)C(=O)NCC(N)=O)NC(=O)[C@H](CC(N)=O)NC1=O	–	–	–	0.6	–
–	–	CN(CC(=O)N[C@@H](CCCN=C(N)N)C(=O)NCC(N)=O)C(=O)[C@@H]1CSSC2(CCCCC2)CC(=O)N[C@@H](Cc2ccc(O)cc2)C(=O)N[C@@H](Cc2ccccc2)C(=O)N[C@@H](CCC(N)=O)C(=O)N[C@@H](CC(N)=O)C(=O)N1	11.7 nM	112 nM	–	–	–
230 nM	0.22 nM	CN(CC(=O)N[C@@H](CCCN=C(N)N)C(=O)NCC(N)=O)C(=O)[C@@H]1CSSC2(CCCCC2)CC(=O)NC(Cc2ccc(O)cc2)C(=O)N[C@@H](Cc2ccccc2)C(=O)N[C@@H](CCC(N)=O)C(=O)N[C@@H](CC(N)=O)C(=O)N1 (stereo in doubt)	10 nM	10 nM	100 nM	–	–
421 nM	50.1 nM	CC[C@H](C)[C@@H]1NC(=O)C(Cc2ccccc2)NC(=O)CCSSC[C@H](C(=O)N(C)CC(=O)N[C@@H](CCCN=C(N)N)C(=O)NCC(N)=O)NC(=O)[C@H](CC(N)=O)NC(=O)[C@H](CCC(N)=O)NC1=O (stereo in doubt) [listing 1 of 2 here]	–	–	–	–	–
29 nM	0.32 nM	CCOc1ccc(CC2NC(=O)CC3(CCCCC3)SSC[C@@H](C(=O)N(C)CC(=O)N[C@@H](CCCN=C(N)N)C(=O)NCC(N)=O)NC(=O)[C@H](CC(N)=O)NC(=O)[C@H](CCC(N)=O)NC(=O)[C@H](Cc3ccccc3)NC2=O)cc1 (stereo in doubt)	10 nM	3.98 nM	79.4 nM	2.5	–
240 nM	0.59 nM	CN(CC(=O)N[C@@H](CCCNC(=N)N)C(=O)NCC(N)=O)C(=O)[C@@H]1CSSC2(CCCCC2)CC(=O)N[C@@H](Cc2ccc(O)cc2)C(=O)N[C@@H](Cc2ccccc2)C(=O)N[C@@H](CCC(N)=O)C(=O)N[C@@H](CC(N)=O)C(=O)N1	–	–	–	–	–
–	–	CC[C@H](C)[C@@H]1NC(=O)C(Cc2ccccc2)NC(=O)CCSSC[C@H](C(=O)N(C)CC(=O)N[C@@H](CCCN=C(N)N)C(=O)NCC(N)=O)NC(=O)[C@H](CC(N)=O)NC(=O)[C@H](CCC(N)=O)NC1=O (stereo in doubt) [listing 2 of 2 here]	398 nM	5.01 nM	39.8 nM	–	10 nM
35 nM	13.1 nM	CCOc1ccc(CC2NC(=O)CC3(CCCCC3)SSC[C@H](C(=O)N(C)CC(=O)N[C@@H](CCCN=C(N)N)C(=O)NCC(N)=O)NC(=O)[C@H](CC(N)=O)NC(=O)[C@H](CCC(N)=O)NC(=O)[C@H]([C@@H](C)CC)NC2=O)cc1 (stereo in doubt)	398 nM	5.01 nM	31.6 nM	80	7.94 nM
311 nM	8.28 nM	CC[C@H](C)[C@@H]1NC(=O)C(Cc2ccccc2)NC(=O)CC2(CCCCC2)SSC[C@H](C(=O)N(C)CC(=O)N[C@@H](CCCN=C(N)N)C(=O)NCC(N)=O)NC(=O)[C@H](CC(N)=O)NC(=O)[C@H](CCC(N)=O)NC1=O (stereo in doubt)	100 nM	10 nM	39.8 nM	10	10 nM

Compound	Kd (Vasopressin V2 receptor)	Kd (Vasopressin V1 receptor)	Kb (Rattus norvegicus [1])	Kb (Rattus norvegicus [2])	Kb (Rattus norvegicus [3])	Ratio [4]	Kb (Rattus norvegicus [5])
CC[C@H](C)[C@@H]1NC(=O)[C@@H](Cc2c[nH]c3ccccc23)NC(=O)CC2(CCCCC2)SSC[C@@H](C(=O)N(C)CC(=O)N[C@@H](CCCN=C(N)N)C(=O)NCC(N)=O)NC(=O)[C@H](CC(N)=O)NC(=O)[C@H](CCC(N)=O)NC1=O (HELM PEPTIDE1{[dW].I.Q.N.C.[Sar].R.G.[am]}|CHEM1{[O=C(CC1(S[*:2])CCCCC1)[*:1]]}$PEPTIDE1,CHEM1,1:R1-1:R1|PEPTIDE1,CHEM1,5:R3-1:R2$$$V2.0)	300000 nM	3.8 nM	31.6 nM	12.6 nM	31.6 nM	–	20 nM
